Rows were chosen to be rich in hits. Some 1.4% of all compounds tested hit in one or more screens of this group.
T cell modulator = modulators of CD8 T cell-vesicle binding, primary screen, mouse 2C CD8+ T cells, flow cytometry; AID 2052, 2009; 2C CD8+ T cell-vesicle binding; active compounds read low; response (vesicle binding), % at 7 µM; 0.068% of 330,000 active;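 active = response, share of CD8 T cells binding vesicles, and their 90th percentile fluorescence all below set limits, cut at about 80% in these data, passing the limit was not always enough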;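 also: values below 100% mean blocked vesicle binding to the CD8+ T cells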
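Assay system – 2C mouse CD8+ T cells · Also added – QL9-loaded Drosophila micro-vesicles · Timing – Cell–vesicle co-incubation 1.5 h at 37 °C, staining 20 min on ice · Signal – flow cytometry of vesicle-bound cells · Measure – percent CD8+ FL2 mean versus row control · Controls – Peptide-free naked vesicles (low) and QL9 vesicles with 0.7% DMSO vehicle (high)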
Myeloid diff 2 = induction of myeloid progenitor differentiation, primary screen, cell-based, flow cytometry, MLPCN library. ER-HoxA9 myeloid progenitors, lysozyme-GFP differentiation. calls only at 10 µM. 1% of 360,000 active;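 active = normalized GFP-positive differentiation at or above the plate's own cutoff, the solvent-only control mean plus 3 SD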;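 also: cells exposed to compound for four days before flow analysis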
Vif imaging = HIV Vif self-association inhibitors, primary screen, imaging, HEK293T, single point | HEK293T cells, Vif self-association by quenched fluorescence, 24 h | inhibition, % at 7.49 µM | 0.35% of 340,000 active; in the data active = inhibition above about 50%, passing the limit was not always enough
Casp6 inh = human caspase-6 inhibitors, primary screen, biochemical, VEID-R110 fluorescence, single point, set 2 | P55212 | purified caspase-6, Z-VEID-R110 cleavage fluorescence | inhibition, % at 12.5 µM | 0.53% of 350,000 active | AID 686996, 2013;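 active = mean inhibition across replicates at least about 35%, with every replicate also reaching that limit, limit read from the data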;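 also: 0% = median of neutral control wells and 100% = no fluorescence left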
Target sequence (P55212 24-179 limits assumed): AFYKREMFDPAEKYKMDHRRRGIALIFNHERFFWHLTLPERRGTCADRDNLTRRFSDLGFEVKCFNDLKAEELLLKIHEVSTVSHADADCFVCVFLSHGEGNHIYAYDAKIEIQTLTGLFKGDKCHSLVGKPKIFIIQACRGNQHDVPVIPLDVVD
Target sequence (P55212 194-293 limits assumed): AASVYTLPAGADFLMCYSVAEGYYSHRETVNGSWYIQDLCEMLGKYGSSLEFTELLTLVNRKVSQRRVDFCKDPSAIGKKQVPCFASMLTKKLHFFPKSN
* marks the source's active call; other numbers are inactive results; i = inactive; ? = inconclusive; . = not tested or not shown; + = active, no number.

SMILES	T cell modulator	Myeloid diff 2	Vif imaging	Casp6 inh
O=C(Cn1c(=O)cnc2ccccc21)Nc1cc(Cl)ccc1N1CCOCC1	897.7	+	7.7	2.9
CN(C)C(=O)c1ccc(-c2ccc(C3[C@@H]4CN(C(=O)Cc5ccccc5)C[C@H]3N4)cc2)cc1 (some centres not stated)	.	.	.	0.4
N=C1S/C(=C\c2ccccc2F)C(=O)N1c1ccc(F)cc1	353.7	i	-5.0	-3.0
CC(C)(C)c1ccc(OCCCC(=O)Nc2ccc(S(N)(=O)=O)cc2)cc1	194.9	+	-22.4	3.5
COc1cccc(N(CC(=O)NC2CCCC2)C(=O)CCC(=O)Nc2cc(C)on2)c1	299.9	+	-4.0	3.8
CO[C@@H]1CN(C)C(=O)c2ccc(NS(=O)(=O)c3ccc(C)cc3)cc2OC[C@H](C)NC[C@@H]1C	.	.	.	-0.2
CO[C@H]1CN(C)C(=O)c2ccc(NS(=O)(=O)c3ccc(C)cc3)cc2OC[C@H](C)N(C(=O)NC(C)C)C[C@@H]1C	.	.	.	1.5
Cc1cccn2c(=O)c(/C=C(\C#N)C(=O)NCc3ccco3)c(N3CCCCCC3)nc12	218.8	i	-5.2	-0.9
CCOC(=O)N1CCN(C(=O)CCN2C(=O)/C(=C\c3ccc(OC)c(OC)c3)SC2=S)CC1	.	i	2.5	1.2
N#Cc1ccc(NC(=O)COC(=O)C2Cc3ccccc3CN2C(=O)c2ccccc2)cc1 (configuration not stated)	93.0	+	-8.3	.
Cc1csc(=O)n1CCC(=O)OCc1nnc(-c2ccc([N+](=O)[O-])cc2)o1	453.5	i	-2.1	51.6*
C/C=C/c1cnc2c(c1)C(=O)N([C@H](C)CO)C[C@H](C)[C@H](CN(C)C(=O)NCCC)O2	.	.	.	3.2
COc1ccc2cc(-c3ccn[nH]3)ccc2c1	186.6	+	-15.8	-1.4
COc1ccc(CN(CC(=O)NC2CCCC2)C(=O)CN2C(=O)COc3ccccc32)cc1	284.9	i	53.6*	-3.0
C[C@@H]1CN([C@H](C)CO)S(=O)(=O)c2ccc(/C=C/c3ccccc3)cc2O[C@H]1CN(C)C(=O)NC1CCCC1	.	.	.	-1.4
C=C1CC(COc2cc(=O)oc3ccccc23)(c2ccccc2)OC1=O (configuration not stated)	.	?	56.2*	0.4
O=C(COC(=O)c1cccc2ccccc12)Nc1ncc(C(F)(F)F)cc1Cl	189.4	+	-9.0	.
COC(=O)c1c(C)[nH]c(C)c1C(=O)c1ccccc1Cc1ccccc1	242.7	+	4.0	2.3
NC1=NC2(CCCCC2)N(c2cccc(Cl)c2)C(N)=N1	0.0	+	8.7	.
O=C(C[C@H]1C[C@@H]2c3cc(NC(=O)c4cccnc4)ccc3O[C@@H]2[C@@H](CO)O1)NCC(F)(F)F	.	.	.	-0.7
CC(C)(O)C#Cc1ccc(C(=O)N2CCCC(CNS(=O)(=O)c3cccs3)C2)o1 (configuration not stated)	463.3	+	9.4	-2.2
O=[N+]([O-])c1ccc(N/N=C/c2c[nH]c3ccccc23)cc1	320.9	+	.	.
O=C(ON=C1CCN(S(=O)(=O)c2ccccc2)CC1)c1ccc(F)cc1	343.0	i	7.7	.
COC(=O)c1c(C)[nH]c(C(=O)CC#N)c1C	i	+	1.1	-1.4
O=c1c[n+]([O-])c2ccccc2n1OCc1ccccn1	231.8	+	-0.4	.
SMILES	T cell modulator	Myeloid diff 2	Vif imaging	Casp6 inh
CC(C)NC(=O)Nc1ccc2c(c1)C(=O)N([C@@H](C)CO)C[C@H](C)[C@H](CN(C)C)O2	.	.	.	-2.7
O=C(NC1(C(=O)NC2CCCCC2)CCCCC1)c1ccc2c(c1)OCO2	167.4	i	8.3	.
O=C(CN(Cc1ccc(Cl)cc1)C(=O)CN1C(=O)COc2ccccc21)NC1CCCC1	193.8	i	-0.7	-3.6
O=C(O)c1ccc(NS(=O)(=O)/C=C/c2ccccc2)cc1O	260.4	i	18.2	43.5*
Cc1ccc(/C=C2\SC(=S)N(CC3CCCO3)C2=O)o1 (configuration not stated)	597.6	i	2.8	16.8
Cc1noc(C)c1S(=O)(=O)Nc1ccc2c(c1)C(=O)N([C@@H](C)CO)C[C@@H](C)[C@H](CN(C)S(=O)(=O)c1cn(C)cn1)OCCCC[C@H](C)O2	.	.	.	0.9
COc1ccc2c3c([nH]c2c1)[C@@H](CO)N(C(=O)Cc1ccccc1)CC31CN(C)C1	.	.	.	-0.6
Cc1sc2nc(CSCC(=O)Nc3ccccc3C#N)[nH]c(=O)c2c1C	356.7	+	2.5	.
CCOc1ccc(S(=O)(=O)N2CCOCC2)cc1NC(=O)CSCC(=O)Nc1cccc(C)c1	0.0*	i	-5.2	0.6
CCOC(=O)Cc1csc(NC(=O)CCCc2ccccc2)n1	0.0*	i	2.2	1.6
O=C(C[n+]1ccc2ccccc2c1)c1cccc2ccccc12	146.7	i	2.3	-4.5
CC(C)OC(=O)c1cc(C(=O)c2cc(Cl)ccc2O)coc1=N	232.4	+	-6.1	3.5
O=C(CN1CCOCC1)NCC[C@H]1CC[C@@H](NC(=O)Cc2ccccn2)[C@@H](CO)O1	.	.	.	-1.4
O=C1/C(=C\c2ccco2)SC(=S)N1C1CCS(=O)(=O)C1 (configuration not stated)	283.0	i	1.3	48.6*
COc1ccc(-n2c(NC(=O)c3ccco3)c(C#N)c3nc4ccccc4nc32)cc1	385.7	+	2.1	.
CC(C)C[C@H](NC(=O)OC(C)(C)C)C(=O)NCC1CCC(C(=O)N[C@@H](Cc2ccccc2)C(=O)O)CC1 (some centres not stated)	312.7	i	-14.2	-0.2
COc1cc(NC(=O)c2ccc(Br)cc2)c(OC)cc1NC(=O)c1ccccc1	263.3	i	-0.1	-1.8
CO[C@@H]1CN(C)C(=O)c2ccc(NC(=O)Nc3ccccc3)cc2OC[C@@H](C)NC[C@@H]1C	.	.	.	-0.3
CC1(C)CC[C@]2(C(=O)O[C@@H]3OC(CO)[C@@H](O)[C@H](O)[C@H]3O)CC[C@]3(C)C(=CCC4[C@@]5(C)CC[C@H](O[C@@H]6OC(C(=O)O)[C@@H](O)[C@H](O)[C@H]6O)C(C)(C)C5CC[C@]43C)[C@@H]2C1 (some centres not stated)	335.1	i	20.4	3.1
COc1ccc2c(c1)c(C)cc[n+]2Cc1ccccc1	212.7	+	3.3	-16.3
Cc1cc(=O)n2c3c(c4c(cc13)c(CN(C)C)cc(=O)n4C)OC2	.	.	5.7	98.9*
Cn1c(Cn2c(=O)sc3ccccc32)nnc1SCC(=O)NC1CCCC1	64.5	i	1.2	-1.9
CN(C)C(CNC(=O)c1ccc(-c2ccccc2)cc1)c1ccccc1 (configuration not stated)	217.2	+	-10.5	-9.3
CC(C)C[C@H]1CNC(=S)N1C[C@H]1CCCN1C[C@H](Cc1ccccc1)N1C[C@H](Cc2ccc(O)cc2)N(CC2CCCCCC2)C1=S	.	+	23.0	-3.9

Bioassay records as filed in PubChem.
